Measurements reported in ChEMBL document CHEMBL3627705 (Bioorg Med Chem Lett, 2015).

Key:
[1] = molecular target: T1, Corticotropin-releasing factor receptor 1 (Homo sapiens, UniProt P34998); experiment: Displacement of [125I]-Tyr0-sauvagine from human CRF1 receptor expressed in HEK293T cells after 2 hrs by scintillation counting; type: cell-based, HEK-293T
T1 sequence (P34998 whole entry): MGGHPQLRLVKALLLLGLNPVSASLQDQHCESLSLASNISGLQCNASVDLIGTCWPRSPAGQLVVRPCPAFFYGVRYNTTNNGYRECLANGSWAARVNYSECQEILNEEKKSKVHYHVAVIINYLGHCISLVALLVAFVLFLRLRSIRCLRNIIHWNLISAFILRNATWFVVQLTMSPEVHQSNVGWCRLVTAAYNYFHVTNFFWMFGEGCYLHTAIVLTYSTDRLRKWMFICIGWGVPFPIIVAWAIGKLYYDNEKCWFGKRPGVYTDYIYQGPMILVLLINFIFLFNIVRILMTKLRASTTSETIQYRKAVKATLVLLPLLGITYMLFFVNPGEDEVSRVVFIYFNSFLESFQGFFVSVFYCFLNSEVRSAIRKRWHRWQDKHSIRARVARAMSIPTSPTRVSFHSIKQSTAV

[2] = Lipophilicity, logP of the compound at pH 7.4; type: physicochemical; conditions: buffer
Method in brief: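 Octanol/aqueous buffer shake-flask partition at pH 7.4, done on the 18F-labelled radioligands; mean ± SD of n = 4.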

Brain = experiment: Drug uptake in cynomolgus monkey brain assessed as whole-brain time-activity curve by MicroPET imaging analysis; type: ADME, tissue-based, Macaca fascicularis; conditions: in vivo
[3] = molecular target: T2, Corticotropin-releasing factor receptor 2 (Homo sapiens) (UniProt Q13324); experiment: Displacement of [125I]-antisauvagine-30 from human CRF2 receptor expressed in HEK293T cells at 1 uM after 2 hrs by scintillation counting; type: cell-based; conditions: HEK-293T
T2 sequence (whole entry): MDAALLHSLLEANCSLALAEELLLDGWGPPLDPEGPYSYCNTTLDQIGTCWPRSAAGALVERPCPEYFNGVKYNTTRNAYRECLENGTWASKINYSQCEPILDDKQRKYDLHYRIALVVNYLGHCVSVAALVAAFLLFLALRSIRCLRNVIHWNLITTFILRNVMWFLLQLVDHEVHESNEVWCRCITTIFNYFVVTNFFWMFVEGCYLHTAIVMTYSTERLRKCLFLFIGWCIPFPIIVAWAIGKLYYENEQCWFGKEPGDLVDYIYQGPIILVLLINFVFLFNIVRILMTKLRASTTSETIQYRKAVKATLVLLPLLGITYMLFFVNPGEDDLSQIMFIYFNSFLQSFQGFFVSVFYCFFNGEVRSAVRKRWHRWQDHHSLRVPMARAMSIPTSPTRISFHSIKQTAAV
Method in brief: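 Competition binding at 23 °C on HEK293T cells transfected with human CRF2 receptor. Each ligand tested at 1 μM against the radiotracer [125I]antisauvagine-30. Read-out is mean % displacement of specific radiotracer binding, n = 2.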

Which Ki [1] does the source give for `Cc1cc(N(C)C)c2c(n1)N(c1ccc(C(C)C)cc1Br)CC(=O)N2CCCCF` here?
Its Ki is 21.6 nM.

What does the source list for `CCN(C)c1cc(C)nc2c1N(CCCC[17F])C(=O)CN2c1ccc(C(C)C)cc1Br`?
logD [2]: 2.22; SUV (Brain): <= 1

Which Ki [1] does the source give for `CCCCN(CC)c1cc(C)nc2c1NC(=O)CN2c1ccc(C(C)C)cc1Br` here?
Its Ki is 2.4 nM.

And the inhibition [3]?
The inhibition was 0.7%.

For `CCN(C)c1cc(C)nc2c1NC(=O)CN2c1ccc(C(C)C)cc1Br`, which Ki [1] is on record?
The Ki was 16.4 nM.

For `CC[C@H](C)[C@H](NC(=O)[C@@H](NC(=O)[C@H](CC(=O)O)NC(=O)[C@H](CC(C)C)NC(=O)[C@H](CC(C)C)NC(=O)[C@H](CC(C)C)NC(=O)[C@H](CCCN=C(N)N)NC(=O)[C@H](CC(N)=O)NC(=O)[C@H](CC(N)=O)NC(=O)[C@H](C)NC(=O)[C@H](C)NC(=O)[C@H](CCC(N)=O)NC(=O)[C@H](CCC(N)=O)NC(=O)[C@H](CCCCN)NC(=O)[C@H](CCC(=O)O)NC(=O)[C@H](CCCCN)NC(=O)[C@H](CCC(=O)O)NC(=O)[C@H](CCC(N)=O)NC(=O)[C@H](CCCCN)NC(=O)[C@H](CCC(=O)O)NC(=O)[C@@H](NC(=O)[C@H](CCC(=O)O)NC(=O)[C@@H](NC(=O)[C@H](CCSC)NC(=O)[C@H](CCCCN)NC(=O)[C@H](CCCN=C(N)N)NC(=O)[C@H](CC(C)C)NC(=O)[C@H](CC(C)C)NC(=O)[C@H](CCC(=O)O)NC(=O)[C@H](CC(C)C)NC(=O)[C@H](CO)NC(=O)[C@H](CC(C)C)NC(=O)[C@H](CC(=O)O)NC(=O)[C@@H](NC(=O)[C@H](CO)NC(=O)[C@@H](NC(=O)[C@@H]1CCCN1C(=O)[C@@H]1CCCN1C(=O)CNC(=O)[C@@H]1CCC(=O)N1)[C@@H](C)CC)[C@@H](C)CC)[C@@H](C)CC)[C@@H](C)CC)[C@@H](C)O)C(=O)O`, which inhibition [3] is on record?
Its inhibition is 100%.

With `CCCCN(CC)c1cc(C)nc2c1NC(=O)CN2c1ccc(Br)cc1C` as the molecule, how does the Ki [1] read?
The Ki was 4.4 nM.

What about the inhibition [3] of the same molecule?
Its inhibition is 5.9%.

For `CCCCN(CC)c1cc(C)nc2c1N(C)C(=O)CN2c1ccc(Br)cc1Br`, which Ki [1] is on record?
The Ki was 2.4 nM.

For `CCCCN(CC)c1cc(C)nc2c1NC(=O)CN2c1ccc(C)cc1C`, which Ki [1] is on record?
Its Ki is 3.9 nM.

What about the inhibition [3] of the same molecule?
Its inhibition is 6.8%.

With `CCCCN(CC)c1cc(C)nc2c1NC(=O)CN2c1ccc(C)cc1Br` as the molecule, how does the Ki [1] read?
The Ki was 4.4 nM.

And the inhibition [3]?
The inhibition was 5.5%.

With `CCN(C)c1cc(C)nc2c1N(CCCCF)C(=O)CN2c1ccc(C(C)C)cc1Br` as the molecule, how does the Ki [1] read?
Its Ki is 13.9 nM.

With `CCCCN(CC)c1cc(C)nc2c1NC(=O)CN2c1ccc(C)cc1Cl` as the molecule, how does the Ki [1] read?
Its Ki is 4.4 nM.

Which Ki [1] does the source give for `Cc1cc(N(C)C)c2c(n1)N(c1ccc(C(C)C)cc1Br)CC(=O)N2CCF` here?
The Ki was 59 nM.

Which results are given for `CCCCN(CC)c1cc(C)nc2c1NC(=O)CN2c1ccc(OC)cc1C`?
Ki [1]: 4 nM; inhibition [3]: -2.3%

For `CCCCN(CC)c1cc(C)nc2c1NC(=O)CN2c1ccc(Br)cc1CC`, which Ki [1] is on record?
Its Ki is 2.5 nM.

What about the inhibition [3] of the same molecule?
Its inhibition is 2.1%.

Which Ki [1] does the source give for `CCCCN(CC)c1cc(C)nc2c1NC(=O)CN2c1ccc(C(C)(C)C)cc1Br` here?
The Ki was 4.2 nM.

And the inhibition [3]?
The inhibition was -3.8%.

With `CCCN(CCC)c1cc(C)nc2c1NC(=O)CN2c1ccc(C(C)C)cc1Br` as the molecule, how does the Ki [1] read?
Its Ki is 3.1 nM.

Which Ki [1] does the source give for `CCCCN(CC)c1cc(C)nc2c1NC(=O)CN2c1ccc(Br)cc1Cl` here?
The Ki was 2.7 nM.

For `Cc1cc(N(C)C)c2c(n1)N(c1ccc(C(C)C)cc1Br)CC(=O)N2C/C=C/CF`, which Ki [1] is on record?
The Ki was 14.2 nM.

With `CCCCN(CC)c1cc(C)nc2c1NC(=O)CN2c1ccc(I)cc1C` as the molecule, how does the Ki [1] read?
The Ki was 3.4 nM.

For `Cc1cc(N(C)C)c2c(n1)N(c1ccc(C(C)C)cc1Br)CC(=O)N2`, which Ki [1] is on record?
Its Ki is 180 nM.

With `CCN(CC)c1cc(C)nc2c1N(CCF)C(=O)CN2c1ccc(C(C)C)cc1Br` as the molecule, how does the Ki [1] read?
The Ki was 7.3 nM.

What does the source list for `CCCCN(CC)c1cc(C)nc2c1NC(=O)CN2c1ccc(Br)cc1Br`?
Ki [1]: 1.3 nM; inhibition [3]: 9.4%

Which Ki [1] does the source give for `CCCCN(CC)c1cc(C)nc2c1NC(=O)CN2c1ccc(Cl)cc1Br` here?
The Ki was 2.5 nM.

Which logD [2] does the source give for `Cc1cc(N(C)C)c2c(n1)N(c1ccc(C(C)C)cc1Br)CC(=O)N2CCCC[17F]` here?
The logD was 2.19.

For `CCCCN(CC)c1cc(C)nc2c1NC(=O)CN2c1ccc(Cl)cc1C`, which Ki [1] is on record?
Its Ki is 5.4 nM.

For `CCCN(CCC)c1cc(C)nc2c(-c3cnc(N(C)C)cc3C)c(C)nn12`, which inhibition [3] is on record?
Its inhibition is 23.8%.

For `CCCCN(CC)c1cc(C)nc2c1NC(=O)CN2c1ccc(Cl)cc1Cl`, which Ki [1] is on record?
Its Ki is 3.4 nM.

And the inhibition [3]?
Its inhibition is 0.9%.
